Screening data: PubChem, several laboratories
MEKK2mut PB1 HTS = signal of MEK5 binding to mutant human MEKK2 PB1 domain; hit rate 0.35% among 290,000; percent response, % at 10 µM; bead flow cytometry, Alexa488-MEK5 binding to MEKK2 mutant; in the data active means percent response above about 24%, passing the limit was not always enough
Beta2AR agonist = human beta-2 adrenergic receptor agonism by FAP; P07550; Am2.2-beta2AR cells, FAP receptor internalization, flow cytometry; response, % (test concentration not listed); hit rate 0.43% among 340,000;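 active means response above a set limit, near 3 SD of response in nonfluorescent compounds, cut at about 42% in these data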
Target sequence (P07550 whole entry, looked up): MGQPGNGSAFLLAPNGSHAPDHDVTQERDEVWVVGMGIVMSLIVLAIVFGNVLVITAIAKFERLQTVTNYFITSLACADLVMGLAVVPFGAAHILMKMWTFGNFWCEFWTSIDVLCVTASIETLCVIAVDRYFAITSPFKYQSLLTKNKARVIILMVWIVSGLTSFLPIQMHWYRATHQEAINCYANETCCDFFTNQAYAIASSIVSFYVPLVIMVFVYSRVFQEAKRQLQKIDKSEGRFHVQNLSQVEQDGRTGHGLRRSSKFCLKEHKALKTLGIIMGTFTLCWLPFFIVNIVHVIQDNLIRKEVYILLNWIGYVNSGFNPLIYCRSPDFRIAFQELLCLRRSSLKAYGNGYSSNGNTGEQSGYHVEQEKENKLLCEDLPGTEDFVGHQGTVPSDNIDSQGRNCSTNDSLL
MEKK2wt PB1 HTS = raises or lowers MEK5 binding to wildtype human MEKK2 PB1 domain; bead flow cytometry, Alexa488-MEK5 binding to MEKK2 WT; actives lie on both sides; binding response (% of control), % at 10 µM; Q9Y2U5; hit rate 1.1% among 290,000; in the data active means binding response below about 67% or above about 130%
MEKK3 PB1 HTS = MEKK3-MEK5 PB1 interaction, increase or decrease. Q99759. bead-based flow cytometry, Alexa488-MEK5 binding to MEKK3; actives lie on both sides; 0 = blocked by unlabeled MEK5, 100 = vehicle. binding response (% of control), % at 10 µM. hit rate 1.4% among 290,000. AID 1529;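 active means binding response more than 3 SD above or below the average of its plate-row segment, actives on both sides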;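 further: Alexa488 bead fluorescence after subtracting the streptavidin-only scavenger bead signal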
Dynein cargo inh = dynein cargo transport inhibition | 3617.4 mouse cells, GR-EGFP nuclear translocation imaging; test concentration mostly 20 µM; stimulated with dexamethasone, 1 µM; hits give low values | z-score, hits read low | hit rate 0.47% among 220,000;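 active means plate z-score of nuclear minus cytoplasmic receptor signal below a set negative limit, without overly bright fluorescence or cell loss, cut at about -3.5 in these data, passing the limit was not always enough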;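 further: z-score of nuclear minus cytoplasmic ring GR-EGFP intensity difference per well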
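Buffer or medium: Induction medium lacking tetracycline, stripped serum | Also added: Dexamethasone agonist, 1.0 µM final, for 30 min | Timing: 48 h induction, 1 h compound, 30 min dex at 37 °C | Detection: Formaldehyde fixation, Hoechst nuclear stain, 10x automated fluorescence imaging | Measure: Nuclear versus cytoplasmic GR-EGFP signal, averaged per well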
ATG4B inh = inhibitors of human ATG4B cysteine protease. ATG4B cleavage of LC3-PLA2, NBD-HPC fluorescence, 1 h. inhibition, % at 8.33 µM. Q9Y4P1. hit rate 0.51% among 340,000; in the data active means inhibition above about 40%
ATG4B confirm = confirmation of human ATG4B inhibitors | inhibition, % at 8.33 µM | hit rate 92% among 320 | AID 504757 | shares compounds with ATG4B inh | ATG4B protease fluorescent substrate cleavage assay; in the data active means inhibition above about 39%
PLA2 ctr = PLA2 (human) inhibition in ATG4B counter-screen | shares compounds with ATG4B inh | purified PLA2, NBD-C6-HPC fluorescence, 45 min | inhibition, % at 8.33 µM | hit rate 66% among 1,600; in the data active means inhibition above about 50%
Target sequence (P04054 whole entry, looked up): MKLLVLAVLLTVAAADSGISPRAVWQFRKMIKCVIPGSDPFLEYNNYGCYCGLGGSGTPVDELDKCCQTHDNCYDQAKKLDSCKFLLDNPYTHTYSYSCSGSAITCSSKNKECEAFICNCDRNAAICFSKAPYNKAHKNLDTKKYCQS
Large screens that a line does not name were inactive (follow-up assays come after a bar, where shown). Most compounds without a hit are left out; they make up all but 2.9% or so of the library.

O=C(C(=O)N1CCCC1CO)N1CCCC1CO (stereo not drawn)	none
C=CCn1c(SCC(=O)Nc2cc(Cl)ccc2C(=O)O)nc2sc(C)c(C)c2c1=O	ATG4B inh 61 (no result: MEKK2mut PB1 HTS, MEKK2wt PB1 HTS, MEKK3 PB1 HTS, Dynein cargo inh) | PLA2 ctr 53
COc1cc([N+](=O)[O-])cc(/C=C2/SC(=S)N(Cc3ccccc3)C2=O)c1O	ATG4B inh 49 (no result: Dynein cargo inh) | PLA2 ctr 75
Cc1ccccc1C(=O)Nc1sc(C)c(C)c1C(=O)c1ccccc1	ATG4B inh 41 | PLA2 ctr 61
Cc1ccc(-c2ccc(/C=N/NC(=O)Cc3nnc(N)s3)o2)cc1Cl	ATG4B inh 68 | PLA2 ctr 77
O=C1NC(=O)C2(CCCCCCC2)N1	none (no result: MEKK2mut PB1 HTS, MEKK2wt PB1 HTS, MEKK3 PB1 HTS, Dynein cargo inh)
O=C1OC(c2ccccc2)=C/C1=C/N1CCOCC1	none
CC(C)CC(=O)Nc1ccc(C(=O)COC(=O)C2=COCCO2)cc1	none (no result: MEKK2mut PB1 HTS, MEKK2wt PB1 HTS, MEKK3 PB1 HTS, Dynein cargo inh)
CCCn1c(C)nnc1SCC(=O)NC1CCCCC1	none (no result: Dynein cargo inh)
NC(N)=NS(=O)(=O)c1ccc(NC(=S)NC(=O)c2sc3ccccc3c2Cl)cc1	none
COC(=O)c1ccc(CSc2nc3c(c(=O)n2-c2ccc(C)cc2)SCC3)o1	ATG4B inh 48 | PLA2 ctr 70
Cc1ccc2nc(SCC(=O)Nc3ccc4[nH]c(=O)[nH]c4c3)[nH]c2c1	none (no result: MEKK2mut PB1 HTS, MEKK2wt PB1 HTS, MEKK3 PB1 HTS, Dynein cargo inh)
CCC(Cc1ccccc1)NC(=O)c1cc(S(=O)(=O)N2CCCCC2)c[nH]1 (stereo not drawn)	none (no result: Dynein cargo inh)
CC(C)(C)C(=O)Nc1sc(-c2ccccc2)cc1C(=O)O	none
COC(=O)CSc1nc2cc(Cl)ccc2c(=O)n1C1CCCC1	ATG4B inh 46 | ATG4B confirm 61 | PLA2 ctr inactive
Nc1cc(S(=O)(=O)N2CCOCC2)ccc1Oc1cccc(Br)c1	none (no result: MEKK2mut PB1 HTS, MEKK2wt PB1 HTS, MEKK3 PB1 HTS, Dynein cargo inh)
CCn1nc(NS(=O)(=O)c2ccccc2)c2cc3ccccc3nc21	none (no result: Dynein cargo inh)
Cc1ccccc1CN(C)CC(=O)Nc1ccccc1-c1ccccc1	ATG4B inh 51 | PLA2 ctr 54
CCc1cc(=O)oc2cc(C)cc(OCC(C)=O)c12	none
C[C@H]1c2cccc(O)c2C(O)=C2C(=O)[C@]3(O)C(O)=C(C(N)=O)C(=O)[C@@H](N(C)C)[C@@H]3[C@@H](O)[C@@H]21	ATG4B inh 40 | ATG4B confirm 66 | PLA2 ctr inactive
CC(C)(C)Nc1nc(N)nc(Cl)n1	none
CCN(CC)c1ccc(N2C(=O)CSC2=S)cc1	ATG4B inh 66 | PLA2 ctr 63
N#C/C(=C\c1coc2ccc(O)cc2c1=O)C(=O)Nc1nc2ccccc2s1	ATG4B inh 54 | PLA2 ctr inactive
NS(=O)(=O)c1ccc(CCNS(=O)(=O)c2ccc3c(c2)NC(=O)CO3)cc1	none (no result: Dynein cargo inh)
CCOC(=O)C1CCCN(C(=O)c2ccc3c(=O)n(Cc4ccccc4OC)c(=S)[nH]c3c2)C1 (stereo not drawn)	ATG4B inh 51 (no result: Dynein cargo inh) | ATG4B confirm 74 | PLA2 ctr inactive
CCN1CCN(C(=O)C23CCC(C)(C(=O)C2Br)C3(C)C)CC1 (stereo not drawn)	none
CCOc1cccc(-c2c(C(=O)N/N=C/c3ccsc3)nnn2-c2nonc2N)c1	none (no result: Dynein cargo inh)
S=C(Nc1ccc(Cl)c(Cl)c1)NC1CCCCC1	ATG4B inh 48 | PLA2 ctr inactive
Cc1ccc([N+](=O)[O-])c(C(=O)N/N=C/c2cccnc2)c1	none
COC(=O)c1ccc(CSc2nnc(-c3c[nH]c4ccccc34)n2-c2ccccc2)cc1	ATG4B inh 46 | PLA2 ctr 67
C/C(=C/CCC(C)[C@H]1CC[C@@]2(C)C3=C(CC[C@]12C)[C@@]1(C)CCC(=O)C(C)(C)[C@@H]1CC3)C(=O)O (stereo partly drawn)	ATG4B inh 46 | ATG4B confirm 79 | PLA2 ctr inactive
S=C(NCc1cccc(Cl)c1)NC1CCCCC1	ATG4B inh 59 | PLA2 ctr 64
Oc1nc(Nc2cccc(Cl)c2)sc1/C=C1\C=Nc2ccccc21	ATG4B inh 73 | PLA2 ctr 83
CC(C)c1ccc(NC2CCCN(C(=O)c3ccoc3)C2)cc1 (stereo not drawn)	ATG4B inh 56 (no result: Dynein cargo inh) | PLA2 ctr 60
O=C(CCSCCc1ccncc1)NCCCN1CCOCC1	none
Cc1cccc(OCC(=O)Nc2ccccc2-c2ccccc2)c1	ATG4B inh 45 | ATG4B confirm 64 | PLA2 ctr inactive
CCC1(C)COC(C)(CC(=O)NNC(=O)Nc2ccccc2)OC1 (stereo not drawn)	none
CN(CC(=O)Nc1ccc(N2CCOCC2)cc1)C(=O)c1ccc(CS(C)(=O)=O)cc1	none (no result: MEKK2mut PB1 HTS, MEKK2wt PB1 HTS, MEKK3 PB1 HTS, Dynein cargo inh)
Cc1ccc(-c2cc(C(=O)O)c3sc(N4CCCCC4)nc3n2)cc1	ATG4B inh 40 | PLA2 ctr inactive
CC(=O)N1CCc2cc(S(=O)(=O)CCC(=O)NCCc3ccc(Cl)cc3)ccc21	none (no result: Dynein cargo inh)
Cc1cccc(N2CCN(S(=O)(=O)c3ccc4c(c3)CCN4C(=O)CCC(=O)O)CC2)c1C	ATG4B inh 41 | PLA2 ctr inactive
O=C1OC(c2cccs2)=N/C1=C\c1ccc(-c2cccc(Cl)c2)o1	ATG4B inh 71 | ATG4B confirm 55 | PLA2 ctr inactive
CCC1=NN(C(=O)c2cccc(Br)c2)C(O)(c2ccc(Br)cc2)C1 (stereo not drawn)	ATG4B inh 43 | ATG4B confirm 58 | PLA2 ctr inactive
Cc1ccccc1OCC(=O)Nc1ccccc1C(=O)NC1CC1	none (no result: MEKK2mut PB1 HTS, MEKK2wt PB1 HTS, MEKK3 PB1 HTS, Dynein cargo inh)
O=C(/C=C/N1CCOCC1)c1coc2ccccc12	ATG4B inh 44 (no result: MEKK2mut PB1 HTS, MEKK2wt PB1 HTS, MEKK3 PB1 HTS) | PLA2 ctr inactive
O=C(NC1CCOCC1)C1CCC(=O)N(CCc2ccc(Cl)cc2)C1 (stereo not drawn)	none (no result: Dynein cargo inh)
COc1cccc(CNc2cc(CSc3ccc(Cl)cc3)nc(C)n2)c1	ATG4B inh 54 | PLA2 ctr 63
Cc1ccc(/C=N/NC(=O)C(=O)N/N=C/c2ccc(C)o2)o1	none
Cc1cccc(NC(=S)NNC(=O)c2csc3c2CCCC3)c1	ATG4B inh 43 | ATG4B confirm 71 | PLA2 ctr inactive
CN(c1ccc(F)cc1)S(=O)(=O)c1ccc(Cl)c(C(=O)Nc2ccncc2)c1	none (no result: MEKK2mut PB1 HTS, MEKK2wt PB1 HTS, MEKK3 PB1 HTS, Dynein cargo inh)
S=C(NCCCCc1ccccc1)NCc1ccccc1	ATG4B inh 63 (no result: Dynein cargo inh) | PLA2 ctr 70
O=C(c1ccc2c(=O)n(C3CCCC3)c(=S)[nH]c2c1)N1CCCCCC1	ATG4B inh 62 | PLA2 ctr 65
COc1cc2c(cc1OC)CN(CCOc1ccc(Br)cc1)CC2	none (no result: Dynein cargo inh)
Cc1ccccc1C(=O)Nc1sc2c(c1C(=O)O)CCC2	ATG4B inh 52 | PLA2 ctr inactive
CCOC(=O)Cc1csc(NC(=O)/C=C/c2ccc(Br)o2)n1	none
O=C(NCc1cccnc1)c1ccccc1NS(=O)(=O)c1ccc(Br)cc1	none (no result: MEKK2mut PB1 HTS, MEKK2wt PB1 HTS, MEKK3 PB1 HTS, Dynein cargo inh)
